ChEMBL document CHEMBL1144782, “Isoindolo[2,1-a]quinoxaline derivatives, novel potent antitumor agents with dual inhibition of tubulin polymerization and topoisomerase I” (2008)
Where “and” joins values, the source holds several entries; their conditions need not be identical. Equal entries are not always repeated.

Key:
HOP-92 = test: Antitumor activity against human HOP92 cells; assay type: functional; conditions: for TGI: read-out: pTGI (converted)
Outline: (§1)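 Run by the NCI in its in vitro disease-oriented screen of about 60 human tumour cell lines. For each line it reports pGI50 (50% net growth inhibition), pTGI (total growth inhibition) and pLC50 (50% net cell death), each as –log molar concentration. Where an effect was not reached within the tested range, the highest tested concentration was used.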

NCI-H522 = test: Antitumor activity against human NCI-H522 cells; assay type: functional; conditions: for CC50: read-out: Log LC50 (the source's name) (converted); for TGI: read-out: pTGI (converted); outline: as §1
COLO 205 = test: Antitumor activity against human COLO205 cells; assay type: functional; conditions: for TGI: read-out: pTGI (converted); outline: as §1
HCC 2998 = test: Antitumor activity against human HCC2998 cells; assay type: functional; conditions: for TGI: read-out: pTGI (converted); outline: as §1
HCT-116 = test: Antitumor activity against human HCT116 cells; assay type: functional; conditions: for TGI: read-out: pTGI (converted); outline: as §1
SF-268 [1] = test: Antitumor activity against human SF268 cells; assay type: functional; conditions: for CC50: read-out: Log LC50 (the source's name) (converted); for TGI: read-out: pTGI (converted); outline: as §1
SF-539 = test: Antitumor activity against human SF539 cells; assay type: functional; conditions: for TGI: read-out: pTGI (converted); outline: as §1
SNB-75 = test: Antitumor activity against human SNB75 cells; assay type: functional; conditions: for TGI: read-out: pTGI (converted); outline: as §1
LOX IMVI = test: Antitumor activity against human LOXIMVI cells; assay type: functional; conditions: for TGI: read-out: pTGI (converted); outline: as §1
M14 = test: Antitumor activity against human M14 cells; assay type: functional; conditions: for CC50: read-out: Log LC50 (the source's name) (converted); for TGI: read-out: pTGI (converted); outline: as §1
UACC-62 = test: Antitumor activity against human UACC62 cells; assay type: functional; conditions: for TGI: read-out: pTGI (converted)
Outline: (§2)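 NCI 60-cell-line screen. Parameters were GI50 (50% net growth inhibition), TGI and LC50, each reported as –log molar concentration. Where an effect was not reached within the tested range, the highest tested concentration was used in the calculation.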

IGROV-1 = test: Antitumor activity against human IGROV1 cells; assay type: functional; conditions: for CC50: read-out: Log LC50 (the source's name) (converted); for TGI: read-out: pTGI (converted); outline: as §1
OVCAR-4 = test: Antitumor activity against human OVCAR4 cells; assay type: functional; conditions: for TGI: read-out: pTGI (converted); outline: as §1
SK-OV-3 = test: Antitumor activity against human SKOV3 cells; assay type: functional; conditions: for TGI: read-out: pTGI (converted); outline: as §1
CAKI-1 = test: Antitumor activity against human CAKI1 cells; assay type: functional; conditions: for TGI: read-out: pTGI (converted); outline: as §1
Tubulin (Sus scrofa) = Tubulin (Sus scrofa) (UniProt P02554+P02550); test: Inhibition of pig brain tubulin polymerization
MCF7 [2] = test: Cell viability against human MCF7 cells at 10 uM; assay type: functional
SF-268 [3] = test: Cell viability against human SF268 cells at 10 uM; assay type: functional
A549 = test: Antitumor activity against human A549 cells; assay type: functional; conditions: for CC50: read-out: Log LC50 (the source's name) (converted); for TGI: read-out: pTGI (converted); outline: as §1
SN12C = test: Antitumor activity against human SN12C cells; assay type: functional; conditions: for TGI: read-out: pTGI (converted); outline: as §1
TK-10 = test: Antitumor activity against human TK10 cells; assay type: functional; conditions: for CC50: read-out: Log LC50 (the source's name) (converted); for TGI: read-out: pTGI (converted); outline: as §2
MCF7 [4] = test: Antitumor activity against human MCF7 cells; assay type: functional; conditions: for TGI: read-out: pTGI (converted); outline: as §1
[5] = Antitumor activity against human […] cells; assay type: functional; conditions: for TGI: read-out: pTGI (converted); outline: as §1
T47D = test: Antitumor activity against human T47D cells; assay type: functional; conditions: for TGI: read-out: pTGI (converted); outline: as §2
CCRF-CEM = test: Resistance index, Ratio of GI50 for human vinblastine-resistant CEM cells to GI50 for human CEM cells; assay type: functional

Sequence of Tubulin (Sus scrofa) (P02550 whole entry, looked up): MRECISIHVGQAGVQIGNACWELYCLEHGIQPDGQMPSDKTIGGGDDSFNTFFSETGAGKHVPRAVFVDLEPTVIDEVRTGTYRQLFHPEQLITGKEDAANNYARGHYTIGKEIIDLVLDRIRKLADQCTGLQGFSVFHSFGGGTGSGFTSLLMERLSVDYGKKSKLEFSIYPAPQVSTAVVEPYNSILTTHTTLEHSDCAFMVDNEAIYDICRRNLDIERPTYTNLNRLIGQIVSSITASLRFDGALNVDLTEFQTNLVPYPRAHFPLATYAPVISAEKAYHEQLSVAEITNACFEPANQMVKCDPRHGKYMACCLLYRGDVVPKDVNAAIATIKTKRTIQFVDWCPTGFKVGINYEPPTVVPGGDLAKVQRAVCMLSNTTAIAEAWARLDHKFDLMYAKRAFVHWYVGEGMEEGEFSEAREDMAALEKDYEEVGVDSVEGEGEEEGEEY
Sequence of Tubulin (Sus scrofa) (P02554 whole entry, looked up): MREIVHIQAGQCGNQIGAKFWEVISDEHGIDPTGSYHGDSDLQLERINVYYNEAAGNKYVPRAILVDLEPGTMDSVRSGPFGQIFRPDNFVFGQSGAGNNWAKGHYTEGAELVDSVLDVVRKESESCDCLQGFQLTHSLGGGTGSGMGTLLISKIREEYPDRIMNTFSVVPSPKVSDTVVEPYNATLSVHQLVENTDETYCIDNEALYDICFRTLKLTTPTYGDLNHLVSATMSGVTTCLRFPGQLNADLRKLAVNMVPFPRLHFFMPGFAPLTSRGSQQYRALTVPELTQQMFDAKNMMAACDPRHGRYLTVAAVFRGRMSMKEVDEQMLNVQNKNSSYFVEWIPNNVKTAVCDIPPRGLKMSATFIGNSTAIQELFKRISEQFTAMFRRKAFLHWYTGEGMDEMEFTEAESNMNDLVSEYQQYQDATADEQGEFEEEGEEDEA

SMILES: Cc1cccc2c1[nH]c(=O)c1c3ccccc3cn21
- GI50 (HOP-92): 3.98 µM
- LC50 (HOP-92): > 100 µM
- TGI (HOP-92): 32.4 µM
- GI50 (NCI-H522): 6.46 µM
- CC50 (NCI-H522): > 100 µM
- TGI (NCI-H522): 64.6 µM
- GI50 (COLO 205): 7.41 µM
- LC50 (COLO 205): > 100 µM
- TGI (COLO 205): 34.7 µM
- GI50 (HCC 2998): 4.57 µM
- LC50 (HCC 2998): 40.7 µM
- TGI (HCC 2998): 16.2 µM
- GI50 (HCT-116): 2.69 µM
- LC50 (HCT-116): 33.9 µM
- TGI (HCT-116): 11.7 µM
- GI50 (SF-268 [1]): 3.02 µM
- CC50 (SF-268 [1]): 75.9 µM
- TGI (SF-268 [1]): 8.51 µM
- GI50 (SF-539): 3.89 µM
- LC50 (50% net cell kill) (SF-539): 40.7 µM
- TGI (SF-539): 15.8 µM
- GI50 (SNB-75; Homo sapiens, SNB-75): 30.9 µM
- LC50 (SNB-75; Homo sapiens, SNB-75): > 100 µM
- TGI (SNB-75; Homo sapiens, SNB-75): > 100 µM
- GI50 (LOX IMVI): 6.17 µM
- LC50 (50% net cell kill) (LOX IMVI): 42.7 µM
- TGI (LOX IMVI): 18.2 µM
- GI50 (M14): 12.6 µM
- CC50 (M14): 77.6 µM
- TGI (M14): 30.9 µM
- GI50 (UACC-62): 6.92 µM
- LC50 (UACC-62): 95.5 µM
- TGI (UACC-62): 28.2 µM
- GI50 (IGROV-1): 3.72 µM
- CC50 (IGROV-1): > 100 µM
- TGI (IGROV-1): > 100 µM
- GI50 (OVCAR-4): 6.76 µM
- LC50 (50% net cell kill) (OVCAR-4): > 100 µM
- TGI (OVCAR-4): > 100 µM
- GI50 (SK-OV-3): 27.5 µM
- LC50 (50% net cell kill) (SK-OV-3): > 100 µM
- TGI (SK-OV-3): > 100 µM
- GI50 (CAKI-1): 2.19 µM
- LC50 (CAKI-1): > 100 µM
- TGI (CAKI-1): 8.71 µM
- Activity (Tubulin (Sus scrofa)): > 10 µM
- Activity (MCF7 [2]): 27%
- Activity (SF-268 [3]): 55%
- GI50 (A549): 5.01 µM
- CC50 (A549): > 100 µM
- TGI (A549): > 100 µM
- GI50 (SN12C): 1.82 µM
- LC50 (SN12C): > 100 µM
- TGI (SN12C): 19.1 µM
- GI50 (TK-10): 26.9 µM
- CC50 (TK-10): > 100 µM
- TGI (TK-10): 87.1 µM
- GI50 (MCF7 [4]): < 0.01 µM
- LC50 (50% net cell kill) (MCF7 [4]): 39.8 µM
- TGI (MCF7 [4]): 12.6 µM
- GI50 [5]: 2.4 µM
- LC50 [5]: > 100 µM
- TGI [5]: 17.4 µM
- GI50 (T47D): 11.5 µM
- LC50 (T47D): > 100 µM
- TGI (T47D): 49 µM
- RatioGI50 (CCRF-CEM): 1.04

SMILES: O=c1[nH]c2ccccc2n2cc3ccccc3c12
- GI50 (HOP-92): 3.98 µM
- LC50 (HOP-92): 51.3 µM
- TGI (HOP-92): 18.6 µM
- GI50 (NCI-H522): 13.8 µM
- CC50 (NCI-H522): 75.9 µM
- TGI (NCI-H522): 32.4 µM
- GI50 (COLO 205): 4.57 µM
- LC50 (COLO 205): > 100 µM
- TGI (COLO 205): > 100 µM
- GI50 (HCC 2998): 5.89 µM
- LC50 (HCC 2998): 57.5 µM
- TGI (HCC 2998): 20.9 µM
- GI50 (HCT-116): 2.14 µM
- LC50 (HCT-116): 49 µM
- TGI (HCT-116): 12.3 µM
- GI50 (SF-268 [1]): 21.4 µM
- CC50 (SF-268 [1]): > 100 µM
- TGI (SF-268 [1]): 87.1 µM
- GI50 (SF-539): 5.13 µM
- LC50 (50% net cell kill) (SF-539): 75.9 µM
- TGI (SF-539): 22.4 µM
- GI50 (SNB-75): 13.5 µM and 1.91 µM
- LC50 (SNB-75; Homo sapiens, SNB-75): > 100 µM
- TGI (SNB-75; Homo sapiens, SNB-75): 74.1 µM
- GI50 (LOX IMVI): 3.02 µM
- LC50 (50% net cell kill) (LOX IMVI): 85.1 µM
- TGI (LOX IMVI): 12 µM
- GI50 (M14): 6.46 µM
- CC50 (M14): 64.6 µM
- TGI (M14): 22.9 µM
- GI50 (UACC-62): 3.24 µM
- LC50 (UACC-62): 45.7 µM
- TGI (UACC-62): 15.8 µM
- GI50 (IGROV-1): 10.2 µM
- CC50 (IGROV-1): 63.1 µM
- TGI (IGROV-1): 25.7 µM
- GI50 (OVCAR-4): 7.24 µM
- LC50 (50% net cell kill) (OVCAR-4): > 100 µM
- TGI (OVCAR-4): 89.1 µM
- GI50 (SK-OV-3): 12.3 µM
- LC50 (50% net cell kill) (SK-OV-3): > 100 µM
- TGI (SK-OV-3): 35.5 µM
- GI50 (CAKI-1): 17.8 µM
- LC50 (CAKI-1): 70.8 µM
- TGI (CAKI-1): 35.5 µM
- Activity (Tubulin (Sus scrofa)): > 10 µM
- Activity (MCF7 [2]): 6%
- Activity (SF-268 [3]): 9%
- GI50 (A549): 5.89 µM
- CC50 (A549): > 100 µM
- TGI (A549): 32.4 µM
- GI50 (SN12C): 1.66 µM
- LC50 (SN12C): 31.6 µM
- TGI (SN12C): 6.31 µM
- GI50 (TK-10): 20.4 µM
- CC50 (TK-10): 66.1 µM
- TGI (TK-10): 37.2 µM
- GI50 (MCF7 [4]): 10.5 µM
- LC50 (50% net cell kill) (MCF7 [4]): > 100 µM
- TGI (MCF7 [4]): > 100 µM
- GI50 [5]: 0.955 µM
- LC50 [5]: 58.9 µM
- TGI [5]: 10.2 µM
- GI50 (T47D): 7.41 µM
- LC50 (T47D): > 100 µM
- TGI (T47D): > 100 µM
- RatioGI50 (CCRF-CEM): 0.8
